Measurements as given in ChEMBL document CHEMBL1128292, “Discovery of a novel series of orally active non-peptide endothelin-A (ETA) receptor-selective antagonists” (J Med Chem, 1995).
pIC50: −log10 of the molar value.

How the values were obtained:
Endothelin-1 receptor = target: T1, Endothelin-1 receptor (Homo sapiens, UniProt P25101); test: Antagonistic activity against human Endothelin A receptor expressed in LtK; assay type: functional
T1 sequence (P25101 whole entry): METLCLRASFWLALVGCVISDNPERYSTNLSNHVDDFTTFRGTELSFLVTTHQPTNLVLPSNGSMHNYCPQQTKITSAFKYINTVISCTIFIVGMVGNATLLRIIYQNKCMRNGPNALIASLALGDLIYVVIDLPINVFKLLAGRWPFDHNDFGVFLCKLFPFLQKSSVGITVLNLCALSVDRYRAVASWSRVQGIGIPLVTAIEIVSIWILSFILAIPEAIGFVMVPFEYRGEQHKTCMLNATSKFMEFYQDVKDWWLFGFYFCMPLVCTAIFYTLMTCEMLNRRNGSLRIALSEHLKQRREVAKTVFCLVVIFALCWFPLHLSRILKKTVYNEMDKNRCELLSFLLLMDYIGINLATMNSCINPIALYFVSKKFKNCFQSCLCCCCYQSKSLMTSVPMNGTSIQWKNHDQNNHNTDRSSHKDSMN

[1] = target: T2, Endothelin receptor type B (Rattus norvegicus, UniProt P21451); test: Tested for antagonistic activity against Endothelin B receptor in the rat cerebellum.; assay type: functional, tissue-based
T2 sequence (P21451 whole entry): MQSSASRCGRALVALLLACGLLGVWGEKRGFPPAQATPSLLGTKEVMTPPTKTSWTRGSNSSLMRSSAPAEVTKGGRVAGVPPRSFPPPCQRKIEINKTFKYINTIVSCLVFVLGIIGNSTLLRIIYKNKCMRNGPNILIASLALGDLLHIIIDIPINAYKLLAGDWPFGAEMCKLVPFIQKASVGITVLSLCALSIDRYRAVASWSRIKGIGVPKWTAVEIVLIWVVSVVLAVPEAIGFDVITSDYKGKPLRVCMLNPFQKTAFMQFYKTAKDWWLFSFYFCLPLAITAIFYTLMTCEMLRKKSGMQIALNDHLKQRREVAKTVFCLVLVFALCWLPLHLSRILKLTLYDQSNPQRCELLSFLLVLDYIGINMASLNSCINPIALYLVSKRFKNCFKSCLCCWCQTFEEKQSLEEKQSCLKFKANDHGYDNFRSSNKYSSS

[2] = target: T3, Endothelin receptor type B (Homo sapiens, UniProt P24530); test: Tested for antagonistic activity against Endothelin B receptor in the humans (CHO expressed).; assay type: functional
T3 sequence (P24530 whole entry): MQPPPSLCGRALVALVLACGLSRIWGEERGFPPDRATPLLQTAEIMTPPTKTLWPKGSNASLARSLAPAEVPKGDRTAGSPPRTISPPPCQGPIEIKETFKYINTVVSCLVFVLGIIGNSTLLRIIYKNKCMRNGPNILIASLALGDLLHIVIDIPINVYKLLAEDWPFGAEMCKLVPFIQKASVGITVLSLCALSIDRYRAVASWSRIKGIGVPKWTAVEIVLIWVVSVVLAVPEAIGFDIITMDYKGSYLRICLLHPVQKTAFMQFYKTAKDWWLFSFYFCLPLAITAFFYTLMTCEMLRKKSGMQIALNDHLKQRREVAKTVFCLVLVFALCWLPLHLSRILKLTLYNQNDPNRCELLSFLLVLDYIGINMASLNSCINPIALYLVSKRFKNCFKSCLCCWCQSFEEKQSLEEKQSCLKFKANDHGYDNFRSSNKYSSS
In short: (§1)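 Membranes from cultured CHO-K1 cells expressing cloned human ETB receptor, incubated with [125I]ET-3 alone or with increasing unlabelled ligand concentrations, 37 °C, 2 h. Filtration separated bound from free ligand; gamma counting. Nonspecific binding measured with 100 nM unlabelled ET-3. One-site nonlinear least-squares fit of specific binding. IC50 from single competition experiments, triplicate points.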

[3] = target: T3, Endothelin receptor type B; test: Tested for antagonistic activity against Endothelin B receptor in human (CHO expressed).; assay type: functional; in short: as §1

| Structure (SMILES) | pIC50 (Endothelin-1 receptor) | pIC50 [1] | pIC50 [2] | pIC50 [3] |
| --- | --- | --- | --- | --- |
| COc1ccc(C2(O)OC(=O)C(c3ccc4c(c3)OCO4)=C2Cc2ccc(C)cc2)cc1 (stereo unspecified) | 7.29 | 5.35 | 6.41 |  |
| COc1ccc(C2(O)OC(=O)C(c3ccc4c(c3)OCO4)=C2Cc2ccccc2)cc1C (stereo unspecified) | 7.92 |  | 5.76 |  |
| COc1ccc(CC2=C(c3ccc(Cl)cc3)C(=O)OC2(O)c2ccc(OC)cc2)cc1 (stereo unspecified) |  |  | < 5.60 |  |
| COc1ccc(C2(O)OC(=O)C(c3ccc4c(c3)OCO4)=C2Cc2ccc(Cl)cc2)cc1 (stereo unspecified) |  |  | < 5.60 |  |
| COc1ccc(CC2=C(c3ccccc3)C(=O)OC2(O)c2ccc(OC)cc2)cc1 (stereo unspecified) |  |  | < 5.60 |  |
| COc1ccc(C2(O)OC(=O)C(c3ccc4c(c3)OCO4)=C2Cc2ccc(OC)c(C)c2)cc1 (stereo unspecified) | 8.62 |  | 5.94 |  |
| COc1ccc(CC2=C(c3ccc(C)cc3)C(=O)OC2(O)c2ccc(OC)cc2)cc1 (stereo unspecified) |  |  | < 5.57 |  |
| COc1ccc(CC2=C(c3ccc(Cl)c(Cl)c3)C(=O)OC2(O)c2ccc(OC)cc2)cc1 (stereo unspecified) | 6.77 |  | < 5.60 |  |
| COc1ccc(CC2=C(c3ccc4c(c3)OCO4)C(=O)OC2(O)c2ccc(OC)cc2)cc1 (stereo unspecified) |  |  | 5.81 |  |
| O=C1OC(O)(c2ccccc2)C(Cc2ccccc2)=C1c1ccc2c(c1)OCO2 (stereo unspecified) |  | 4.66 |  | 4.52 |
| COc1ccc(CC2=C(c3ccc(OC)cc3)C(=O)OC2(O)c2ccc(OC)cc2)cc1 (stereo unspecified) |  |  | < 5.60 |  |
| O=C1OC(O)(c2ccc(Cl)cc2)C(Cc2ccccc2)=C1c1ccc2c(c1)OCO2 (stereo unspecified) |  | 5.28 | 4.57 |  |
| Cc1ccc(C2(O)OC(=O)C(c3ccc4c(c3)OCO4)=C2Cc2ccccc2)cc1 (stereo unspecified) |  | 5.35 |  | < 4.60 |
| O=C1OC(O)(c2ccc(Cl)c(Cl)c2)C(Cc2ccccc2)=C1c1ccc2c(c1)OCO2 (stereo unspecified) |  |  | < 4.60 |  |
| COc1ccc(C2(O)OC(=O)C(c3ccc4c(c3)OCO4)=C2Cc2ccccc2)cc1 (stereo unspecified) [PD-155080] |  | 6.30 |  | 5.34 |
| COc1ccc(C(=O)/C(Cc2cc(OC)c(OC)c(OC)c2)=C(\C(=O)O)c2ccc3c(c2)OCO3)cc1 [PD-156707 SODIUM] | 9.51 |  | 6.38 |  |
